Test [1] deals with Staphylococcus aureus. Nature of the test: Antibacterial activity against Staphylococcus aureus ATCC 29213 assessed as inhibition of bacterial growth incubated for 16 hrs by broth microdilution assay. Format: functional. In outline: (§1)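 MICs were read in µg/mL against indicator strains S. aureus 29213 and S. simulans 22. The growth medium was supplemented with Ca2+ at 5.0 or 10 mM.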

Test [2] concerns Staphylococcus simulans. Nature of the test: Antibacterial activity against Staphylococcus simulans 22 assessed as inhibition of bacterial growth incubated for 16 hrs in presence of 10 mM Ca2+ by broth microdilution assay. Format: functional. The essentials: as §1
The test system of test [3] is Staphylococcus simulans. In words: Antibacterial activity against Staphylococcus simulans 22 assessed as inhibition of bacterial growth incubated for 16 hrs in presence of C15-PP by broth microdilution assay. In kind it is functional, organism-based. The essentials: (§2)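 The antibiotic was pre-incubated with the cell wall precursor (e.g. UDP-GlcNAc, C55-PP, C55-P) before being given to the bacteria, with vancomycin as positive control.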
Background: In broth dilution the organism is exposed to a series of concentrations in liquid medium.

Test [4] is described as follows: Binding affinity to undecaprenyl phosphate (C55-P) at 0.5 to 2 equiv in Ca2+-containing buffer incubated for 2 hrs by TLC-based binding assay. To be noted: dose 0.5-2 equiv.
The subject of test [5] is Staphylococcus aureus. Nature of the test: Induction of UDP-MurNAc-pentapeptide accumulation in Staphylococcus aureus ATCC 29213 at 10 times MIC incubated for 60 mins by HPLC analysis. Format: functional.
Test [6] deals with Staphylococcus simulans. Nature of the test: Antibacterial activity against Staphylococcus simulans 22 assessed as inhibition of bacterial growth incubated for 16 hrs in presence of 5 mM Ca2+ by broth microdilution assay. In kind it is functional. In outline:
as §1

Test [7] has as its system Staphylococcus simulans. Nature of the test: Antibacterial activity against Staphylococcus simulans 22 assessed as inhibition of bacterial growth incubated for 16 hrs in presence of C55-PP by broth microdilution assay. In kind it is functional, organism-based. The essentials: as §2
Test [8] has as its system Staphylococcus simulans. In words: Antibacterial activity against Staphylococcus simulans 22 assessed as inhibition of bacterial growth incubated for 16 hrs in presence of C15-P by broth microdilution assay. In kind it is functional, organism-based. In outline: as §2
A short description of test [9]: Binding affinity to undecaprenyl phosphate (C55-P) assessed as reduction in lipid II synthesis at 0.5 to 2 equiv in presence of UDP-GlcNAc, UDPMurNAc-pentapeptide and Micrococcus flavus membrane vesicles and measured after 2 hrs by TLC analysis. Particulars: dose 0.5-2 equiv. In outline:
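C55-P was pre-treated with the antibiotic over a range of concentrations. UDP-GlcNAc, UDP-MurNAc-pentapeptide and M. flavus membrane vesicles containing MraY and MurG were then added, and lipid II formation was monitored.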

Test [10] can be described thus: Binding affinity to undecaprenyl phosphate (C55-P) in large unilamellar vesicles comprising 1,2-dioleoyl-sn-glycero-3-phosphocholine containing 1.5 mol % C55-P by ITC analysis. The essentials: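 Isothermal titration calorimetry: DOPC vesicles containing 1.5 mol% C55-P were titrated into the antibiotic solution in HEPES buffer with CaCl2. Heat was plotted against molar ratio.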
For orientation: In ITC the heat of successive injections is recorded.

The subject of test [11] is Staphylococcus aureus. Nature of the test: Antibacterial activity against Staphylococcus aureus ATCC 29213 assessed as inhibition of bacterial growth incubated for 16 hrs in presence of 10 mM Ca2+ by broth microdilution assay. Format: functional. In outline: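 MIC, read in µg/mL, was determined in growth medium supplemented with Ca2+ at a final 10 mM. The same strain was also tested at 5 mM Ca2+ to check how calcium level affects the MIC.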

Test [12] is described as follows: Binding affinity to lipid II at 0.5 to 2 equiv in Ca2+-containing buffer incubated for 2 hrs by TLC-based binding assay. To be noted: dose 0.5-2 equiv.
The test system of test [13] is Staphylococcus simulans. Nature of the test: Antibacterial activity against Staphylococcus simulans 22 assessed as inhibition of bacterial growth incubated for 16 hrs in presence of C55-P by broth microdilution assay. In kind it is functional, organism-based. The essentials:
as §2

≈ marks a conversion by molar mass, not a printed value. Calls of active or inactive are those of the source. The calls are words filed in the database; no cut-off is given here. Bridge positions count the residues as written; N and C are the ends. Square brackets hold non-standard residues; d marks the D form. Peptide text beside a SMILES is read from it. * marks the point of attachment. Tetradecenoyl(2E,13-Me) = CC(C)CCCCCCCCC/C=C/C(=O)*; d(aThr) = C[C@@H](O)[C@@H](N)C(=O)O; dPip = O=C(O)[C@H]1CCCCN1; Dap = NC[C@H](N)C(=O)O

One may read the MIC as the lowest concentration found to suppress growth. As usually defined, the Kd is the constant that tells how readily two partners part at equilibrium. Read a high Kd as lower affinity. Turning to `CC[C@H](C)[C@@H]1NC(=O)[C@@H]([C@@H](C)O)NC(=O)CNC(=O)[C@H](CC(=O)O)NC(=O)CNC(=O)[C@H](CC(=O)O)NC(=O)CNC(=O)[C@H]2CCCCN2C(=O)[C@@H](NC(=O)[C@H](CC(=O)O)NC(=O)/C=C/CCCCCCCCCC(C)C)CNC(=O)[C@@H]2CCCN2C1=O` ({Tetradecenoyl(2E,13-Me)}-D[Dap][dPip]GDGDG[d(aThr)]IP; lactam 2-C), the MIC with Staphylococcus aureus [1] is 4 mg/L (≈ 3.21 µM); in the test with Staphylococcus simulans [2], not above 1 mg/L; in the test with Staphylococcus simulans [6], 4 mg/L; with Staphylococcus aureus [11] it was 2 mg/L. The outcome (in the test with Staphylococcus simulans [3]; in [4]; in the test with Staphylococcus aureus [5]) was Active. Moreover, the outcome (in the test with Staphylococcus simulans [7]; in the test with Staphylococcus simulans [8]; in [12]; with Staphylococcus simulans [13]) was inactive. The Activity entry in test [9] was “Dose-dependent effect”. In test [10], this molecule showed a dissociation constant Kd of 7.3 nM.

For the origin of these results see ChEMBL document CHEMBL4680073, “Total Synthesis of Laspartomycin C and Characterization of Its Antibacterial Mechanism of Action” (J Med Chem, 2016).
